In paper PMC10092897 (Chemistry (Weinheim an Der Bergstrasse, Germany), 2022):
Read-outs that look alike come from different tables or passages of the source.

Legend:
CYP199A4 [1] = biological target: T1, CYP199A4 (Rhodopseudomonas palustris, UniProt Q2IU02); test: Spin state determination by UV-vis spectroscopy; format: binding; conditions: WT CYP199A4, 50 mM Tris, pH 7.4
T1 sequence (Q2IU02 1-410): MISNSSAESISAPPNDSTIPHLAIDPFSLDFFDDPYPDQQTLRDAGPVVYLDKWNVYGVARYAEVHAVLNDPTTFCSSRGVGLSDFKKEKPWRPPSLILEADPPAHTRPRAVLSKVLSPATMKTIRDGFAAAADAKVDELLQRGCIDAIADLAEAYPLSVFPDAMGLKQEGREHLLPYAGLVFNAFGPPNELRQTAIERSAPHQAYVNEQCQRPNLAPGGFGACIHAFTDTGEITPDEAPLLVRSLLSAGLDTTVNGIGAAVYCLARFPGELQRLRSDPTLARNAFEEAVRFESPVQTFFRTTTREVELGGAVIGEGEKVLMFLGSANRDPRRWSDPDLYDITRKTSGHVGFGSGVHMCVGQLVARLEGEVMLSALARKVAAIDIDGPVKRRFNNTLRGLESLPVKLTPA

CYP199A4 [2] = biological target: T1, CYP199A4; test: Dissociation constant determination by UV-vis binding titration
In short: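 UV-vis titration at 30 °C: enzyme diluted to 0.5–2.0 μM in 50 mM Tris, pH 7.4. Substrate was added from 1, 10 or 100 mM stocks in ethanol or DMSO. Soret peak-to-trough absorbance difference was recorded over 700–250 nm. Kd came from fitting ΔA against total substrate concentration to the tight-binding quadratic equation.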

CYP199A4 [3] = biological target: T1, CYP199A4; test: In vitro NADH turnover assay and metabolite analysis; format: biochemical; conditions: for PFR (product formation rate): WT CYP199A4 0.5 μM, 50 mM Tris, pH 7.4
F298V mutant of CYP199A4 [4] = test: In vitro NADH turnover assay and metabolite analysis, F298V mutant; format: biochemical, Rhodopseudomonas palustris
In short: (§1)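 Mutant was expressed and purified as for WT, with glycerol removed by gel filtration. NADH was added to ~320 μM, then substrate at 1 mM final. NADH oxidation was followed at A340 (ε 6.22 mM⁻¹cm⁻¹). Values are mean ± S.D., n ≥ 3.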

F298V mutant of CYP199A4 [5] = test: Spin state determination by UV-vis spectroscopy, F298V mutant; format: binding, Rhodopseudomonas palustris
In short: (§2)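 Mutant was produced and purified as for WT. UV-vis spectra of the substrate-treated enzyme were recorded at 30 °C. The percentage low-to-high-spin shift of the ferric heme was estimated to about ±5%.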

CYP199A4 [6] = biological target: T1, CYP199A4; conditions: WT CYP199A4, cited from earlier work
CYP199A4 [7] = biological target: T1, CYP199A4; conditions: WT CYP199A4, cited from earlier work; remark: listed apart in the source
F182L mutant of CYP199A4 [8] = test: Spin state determination by UV-vis spectroscopy, F182L variant; format: binding, Rhodopseudomonas palustris
In short: as §2

CYP199A4 [9] = biological target: T1, CYP199A4; conditions: WT CYP199A4; cited from earlier work
F182L mutant of CYP199A4 [10] = test: In vitro NADH turnover assay and metabolite analysis, F182L mutant; format: biochemical, Rhodopseudomonas palustris
In short: as §1

**Q.** What does the source list for COc1cccc(-c2ccc(C(=O)O)cc2)c1 [4‐(3′‐methoxyphenyl)BA, 4‐(3′‐methoxyphenyl)benzoic acid]?
**A.** HS [%] (shift from low-spin to high-spin ferric heme) (CYP199A4 [1]): ≥95%; HS [%] (shift from low-spin to high-spin ferric heme) (CYP199A4 [1]; listed as 4‐(3′‐Methoxyphenyl)benzoic acid): ≥ 95%; Kd (CYP199A4 [2]): 0.6 ± 0.1 µM

**Q.** For COc1ccc(-c2ccc(C(=O)O)cc2)cc1 [4‐(4′‐methoxyphenyl)BA, 4‐(4′‐methoxyphenyl)benzoic acid], which “HS [%] (shift from low-spin to high-spin ferric heme)” value (CYP199A4 [1]) is on record?
**A.** ~10%

**Q.** What about the Kd (CYP199A4 [2]) of the same compound?
**A.** 100 ± 10 µM

**Q.** What about the “Coupling (percentage of NADH utilised for formation of oxidation products)” value (CYP199A4 [3]; WT CYP199A4) of the same compound?
**A.** ≤ 1%

**Q.** Which “HS [%] (shift from low-spin to high-spin ferric heme)” value (CYP199A4 [1]) does the source give for O=C(O)c1ccc(C(=O)c2ccccc2)cc1 [4‐benzoylBA, 4‐benzoylbenzoic acid] here?
**A.** type II^[c]

**Q.** And the “HS [%] (shift from low-spin to high-spin ferric heme)” value (CYP199A4 [1]; listed as 4‐benzoylbenzoic acid)?
**A.** type II

**Q.** And the Kd (CYP199A4 [2])?
**A.** 2.3 ± 0.4 µM

**Q.** For O=C(O)c1ccc(Cc2ccccc2)cc1 [4‐benzylBA, 4‐benzylbenzoic acid], which “HS [%] (shift from low-spin to high-spin ferric heme)” value (CYP199A4 [1]) is on record?
**A.** 90%

**Q.** And the Kd (CYP199A4 [2])?
**A.** 5.2 ± 0.25 µM

**Q.** What about the “Coupling (percentage of NADH utilised for formation of oxidation products)” value (CYP199A4 [3]; WT CYP199A4) of the same compound?
**A.** 95±11%

**Q.** And the “PFR (product formation rate)” value (CYP199A4 [3])?
**A.** 522 ± 61 min⁻¹

**Q.** And the “PFR (product formation rate)” value (CYP199A4 [3]; listed as 4‐Benzylbenzoic acid)?
**A.** 522 min⁻¹

**Q.** With O=C(O)c1ccc(C2CCCCC2)cc1 [4‐cyclohexylBA, 4‐cyclohexylbenzoic acid] as the compound, how does the Coupling efficiency (F298V mutant of CYP199A4 [4]; F298V mutant) read?
**A.** 31±9%

**Q.** What about the NADH oxidation rate (F298V mutant of CYP199A4 [4]; F298V mutant) of the same compound?
**A.** 162 ± 55 min⁻¹

**Q.** What about the “Product selectivity: 4-(1-hydroxycyclohexyl)benzoic acid (benzylic hydroxylation)” value (F298V mutant of CYP199A4 [4]; F298V variant) of the same compound?
**A.** 34%

**Q.** What about the High-spin species (F298V mutant of CYP199A4 [5]) of the same compound?
**A.** ≥ 85%

**Q.** What about the “HS [%]” value (CYP199A4 [6]) of the same compound?
**A.** ≥95%

**Q.** What about the Coupling (CYP199A4 [7]) of the same compound?
**A.** 33±2%

**Q.** What about the NADH oxidation rate (CYP199A4 [7]) of the same compound?
**A.** 169 ± 11 min⁻¹

**Q.** What about the “PFR (product formation rate)” value (CYP199A4 [7]) of the same compound?
**A.** 52 ± 6 min⁻¹

**Q.** What about the High-spin species (F182L mutant of CYP199A4 [8]) of the same compound?
**A.** 90%

**Q.** And the “Product selectivity: 4-(1-hydroxycyclohexyl)benzoic acid (benzylic hydroxylation)” value (CYP199A4 [3]; WT CYP199A4)?
**A.** 24%

**Q.** What about the Kd (CYP199A4 [9]) of the same compound?
**A.** 0.45 ± 0.05 µM

**Q.** Which “HS [%]” value (CYP199A4 [6]; ref 8c) does the source give for COc1ccc(C(=O)O)cc1 [4‐methoxyBA, 4‐methoxybenzoic acid] here?
**A.** ≥95%

**Q.** What about the Coupling (CYP199A4 [7]; ref 8c) of the same compound?
**A.** 91±10%

**Q.** And the NADH oxidation rate (CYP199A4 [7]; ref 8c)?
**A.** 1340 ± 30 min⁻¹

**Q.** And the “PFR (product formation rate)” value (CYP199A4 [7]; ref 8c)?
**A.** 1220 ± 120 min⁻¹

**Q.** For O=C(O)c1ccc(-c2ccccc2)cc1 [4‐phenylBA, 4‐phenylbenzoic acid], which NADH oxidation rate (F298V mutant of CYP199A4 [4]; F298V mutant) is on record?
**A.** 1030 ± 90 min⁻¹

**Q.** And the “Oxidation by the F298V mutant (in words)” value (F298V mutant of CYP199A4 [4]; F298V mutant)?
**A.** unable to oxidise

**Q.** And the High-spin species (F298V mutant of CYP199A4 [5])?
**A.** ≥ 85%

**Q.** And the Coupling efficiency (F182L mutant of CYP199A4 [10])?
**A.** 30%

**Q.** What about the NADH oxidation rate (F182L mutant of CYP199A4 [10]) of the same compound?
**A.** 75 ± 0.3 min⁻¹

**Q.** And the “Proportion of 4-(3′-hydroxyphenyl)benzoic acid among metabolites” value (F182L mutant of CYP199A4 [10]; RT 16.2 min)?
**A.** 9%

**Q.** What about the “HS [%]” value (CYP199A4 [6]) of the same compound?
**A.** 90%

**Q.** And the NADH oxidation rate (CYP199A4 [7])?
**A.** 902 ± 34 min⁻¹

**Q.** What about the High-spin species (F182L mutant of CYP199A4 [8]) of the same compound?
**A.** ~10%

**Q.** What about the Kd (CYP199A4 [9]) of the same compound?
**A.** 1.7 ± 0.1 µM

**Q.** Which “HS [%]” value (CYP199A4 [6]) does the source give for CC(C)(C)c1ccc(C(=O)O)cc1 [4‐tert‐butylBA, 4‐tert‐butylbenzoic acid] here?
**A.** ≥95%

**Q.** What about the Coupling (CYP199A4 [7]) of the same compound?
**A.** 100±13%

**Q.** What about the NADH oxidation rate (CYP199A4 [7]) of the same compound?
**A.** 227 ± 4 min⁻¹

**Q.** And the “PFR (product formation rate)” value (CYP199A4 [7])?
**A.** 227 ± 32 min⁻¹

**Q.** And the Kd (CYP199A4 [9])?
**A.** 39 ± 2 µM
